Assay results: ChEMBL document CHEMBL1131236, “Antitumor agents. 185. Synthesis and biological evaluation of tridemethylthiocolchicine analogues as novel topoisomerase II inhibitors” (J Med Chem, 1998)
≈ marks a conversion by molar mass, not a printed value.

What was measured:
A549 [1] = assay: In vitro growth inhibition of A549, lung carcinoma.; type: functional, cell-based; details: Homo sapiens
In short: (§1)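 Human tumor lines screened in-house: KB, A549, MCF-7, CAKI-1 and SK-MEL-2. Read-out was SRB staining with absorbance at 562 nm.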

CAKI-1 [2] = assay: In vitro growth inhibition of CAKI-1, Kidney carcinoma; type: functional, cell-based; details: Homo sapiens; in short: as §1
KB = assay: In vitro growth inhibition of KB, epidermoid carcinoma of the nasopharynx.; type: functional, cell-based; details: Homo sapiens; in short: as §1
MCF7 [3] = assay: In vitro growth inhibition of MCF-7, breast adenocarcinoma.; type: functional, cell-based; details: Homo sapiens; in short: as §1
SK-MEL-2 [4] = assay: In vitro percent inhibition of SK-MEL-2 cells, malignant melanoma.; type: functional, Homo sapiens; design: concentration or dose not given beside the values
SK-MEL-2 [5] = assay: In vitro growth inhibition of SK-MEL-2, malignant melanoma.; type: functional, cell-based; details: Homo sapiens; in short: as §1
Tubulin = type: protein-complex assay
CAKI-1 [6] = assay: In vitro percent inhibition of CAKI-1, Kidney carcinoma; type: functional, Homo sapiens; design: concentration or dose not given beside the values
DNA topoisomerase II [7] = target: T1, DNA topoisomerase II (Homo sapiens, UniProt P11388+Q02880); assay: In vitro inhibitory activity at 100 uM against topoisomerase II measured as ATP-dependent unknotting of P4 DNA compared to enzyme and DNA control.; type: protein assay
[8] = target: T2, DNA topoisomerase 1 (Homo sapiens) (UniProt P11387); assay: In vitro inhibitory activity at 100 uM against topoisomerase I measured as ATP-independent relaxation of supercoiled plasmid DNA compared to enzyme and DNA control.
T2 sequence (whole entry): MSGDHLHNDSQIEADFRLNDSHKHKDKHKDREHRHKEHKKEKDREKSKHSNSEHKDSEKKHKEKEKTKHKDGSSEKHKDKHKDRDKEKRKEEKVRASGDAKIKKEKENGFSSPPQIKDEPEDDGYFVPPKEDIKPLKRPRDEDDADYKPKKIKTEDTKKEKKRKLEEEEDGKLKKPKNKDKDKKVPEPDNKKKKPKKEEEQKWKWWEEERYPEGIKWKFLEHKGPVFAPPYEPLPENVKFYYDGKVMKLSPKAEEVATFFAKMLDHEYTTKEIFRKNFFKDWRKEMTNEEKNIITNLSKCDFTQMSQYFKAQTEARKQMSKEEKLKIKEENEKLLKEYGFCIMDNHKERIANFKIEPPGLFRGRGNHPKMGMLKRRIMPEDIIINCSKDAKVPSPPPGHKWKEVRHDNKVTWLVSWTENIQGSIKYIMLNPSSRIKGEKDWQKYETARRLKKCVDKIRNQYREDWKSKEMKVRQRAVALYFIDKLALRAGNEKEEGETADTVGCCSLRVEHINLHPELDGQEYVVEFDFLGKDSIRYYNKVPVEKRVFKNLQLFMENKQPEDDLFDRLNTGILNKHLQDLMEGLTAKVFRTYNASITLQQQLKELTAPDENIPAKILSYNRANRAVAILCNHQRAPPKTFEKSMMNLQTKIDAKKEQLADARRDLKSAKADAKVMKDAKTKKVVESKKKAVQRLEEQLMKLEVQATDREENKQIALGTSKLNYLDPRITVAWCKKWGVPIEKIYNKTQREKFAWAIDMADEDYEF

A549 [9] = assay: In vitro percent inhibition of A549, lung carcinoma.; type: functional, Homo sapiens
MCF7 [10] = assay: In vitro percent inhibition of MCF-7, breast adenocarcinoma.; type: functional, Homo sapiens
DNA topoisomerase II [11] = target: T1, DNA topoisomerase II; assay: In vitro activity against mammalian topoisomerase II measured as ATP-dependent unknotting of P4 DNA compared to enzyme and DNA control; type: protein assay
In short: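 Topo II inhibition read as ATP-dependent unknotting of P4 DNA, compared with enzyme-only and DNA-only control reactions.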

CAKI-1 [12] = assay: In vitro percent inhibition of CAKI-1, Kidney carcinoma; Range 12-38; type: functional, Homo sapiens
MCF7 [13] = assay: In vitro percent inhibition of MCF-7, breast adenocarcinoma.; Range 23-48; type: functional, Homo sapiens
SK-MEL-2 [14] = assay: In vitro percent inhibition of SK-MEL-2 cells, malignant melanoma.; Range 26-41; type: functional, Homo sapiens
A549 [15] = assay: In vitro percent inhibition of A549, lung carcinoma.; Range 18-43
A549 [16] = assay: In vitro growth inhibition of A549, lung carcinoma; type: functional, cell-based; details: Homo sapiens; in short: as §1
A549 [17] = assay: In vitro percent inhibition of A549, lung carcinoma; type: functional, Homo sapiens

Row | SMILES | EC50 (KB) | EC50 (MCF7 [3]) | EC50 (SK-MEL-2 [5]) | IC50 (Tubulin) | inhibition (DNA topoisomerase II [7]) | inhibition [8] | EC50 (CAKI-1 [2]) | also measured
1 | Br.CSc1ccc2c(cc1=O)[C@@H](NC(=O)c1ccc(N)cc1)CCc1cc(O)c(O)c(O)c1-2 | 4.8 µg/mL | 10.7 µg/mL | > 19.5 µg/mL | > 40 µM |  |  | > 19.5 µg/mL | EC50 (A549 [1]): 9.7 µg/mL; Inhibition (SK-MEL-2 [4]): 42%; Inhibition (CAKI-1 [6]): 37%
2 | CSc1ccc2c(cc1=O)[C@@H](NC(=O)c1cc([N+](=O)[O-])cc([N+](=O)[O-])c1)CCc1cc(O)c(O)c(O)c1-2 |  |  |  | > 40 µM | 100% | 0% |  | 
3 | CSc1ccc2c(cc1=O)[C@@H](NC(=O)c1ccc(NC(=O)C34CCC(C)(C(=O)O3)C4(C)C)cc1)CCc1cc(O)c(O)c(O)c1-2 (some centres undefined) |  |  |  | > 40 µM | 0% | 0% |  | 
4 | CSc1ccc2c(cc1=O)[C@@H](NC(=O)c1ccc(F)cc1)CCc1cc(O)c(O)c(O)c1-2 |  |  |  | > 40 µM | 100% | 0% |  | 
5 | COc1cc2c(c(O)c1O)-c1ccc(SC)c(=O)cc1[C@@H](NC(C)=O)CC2 |  |  |  |  |  |  |  | IC50 (DNA topoisomerase II [11]): > 150 µM
6 | CSc1ccc2c(cc1=O)[C@@H](NC(=O)C13CC4CC(CC(C4)C1)C3)CCc1cc(O)c(O)c(O)c1-2 |  |  |  | > 40 µM | 0% | 0% |  | 
7 | CSc1ccc2c(cc1=O)[C@@H](NC(=O)c1ccc([N+](=O)[O-])cc1)CCc1cc(OC(C)=O)c(OC(C)=O)c(OC(C)=O)c1-2 | 2.7 µg/mL (≈ 4.45 µM) | > 0.15 µg/mL | > 0.3 µg/mL | > 40 µM | 0% | 0% | > 0.3 µg/mL | EC50 (A549 [1]): > 0.15 µg/mL; Inhibition (CAKI-1 [12]): 12%; Inhibition (MCF7 [13]): 23%; Inhibition (SK-MEL-2 [14]): 26%; Inhibition (A549 [15]): 18%
8 | CSc1ccc2c(cc1=O)[C@@H](NC(=O)c1ccc([N+](=O)[O-])cc1)CCc1cc(OC(=O)C(C)C)c(OC(=O)C(C)C)c(OC(=O)C(C)C)c1-2 | 25.5 µg/mL (≈ 36.9 µM) | > 27.6 µg/mL | 27.6 µg/mL (≈ 40 µM) | > 40 µM | 0% | 0% | > 27.6 µg/mL | EC50 (A549 [16]): > 27.6 µg/mL; Inhibition (A549 [17]): 19%; Inhibition (MCF7 [10]): 43%; Inhibition (CAKI-1 [6]): 17%

Further lines, with some results ahead:

Row | EC50 (KB) | EC50 (MCF7 [3]) | EC50 (SK-MEL-2 [5]) | IC50 (Tubulin) | inhibition (DNA topoisomerase II [7]) | inhibition [8] | SMILES | EC50 (CAKI-1 [2]) | also measured
9 | 7.7 µg/mL (≈ 16 µM) | > 9.6 µg/mL | > 9.6 µg/mL | > 40 µM | 100% | < 100% | CSc1ccc2c(cc1=O)[C@@H](NC(=O)c1ccc([N+](=O)[O-])cc1)CCc1cc(O)c(O)c(O)c1-2 | > 9.6 µg/mL | EC50 (A549 [1]): > 9.6 µg/mL; Inhibition (A549 [9]): 36%; Inhibition (MCF7 [10]): 38%; Inhibition (SK-MEL-2 [4]): 0%; Inhibition (CAKI-1 [6]): 20%
10 |  |  |  | > 40 µM | 100% | 0% | CSc1ccc2c(cc1=O)[C@@H](NC(=O)c1ccc(Cl)cc1)CCc1cc(O)c(O)c(O)c1-2 |  | 
11 |  |  |  | > 40 µM | 100% | 0% | CSc1ccc2c(cc1=O)[C@@H](NC(=O)c1cccc([N+](=O)[O-])c1)CCc1cc(O)c(O)c(O)c1-2 |  | 
12 |  |  |  |  | 100% | 0% | CSc1ccc2c(cc1=O)[C@@H](NC(=O)c1ccc(N)cc1)CCc1cc(O)c(O)c(O)c1-2 |  | 
